Measurements from ChEMBL document CHEMBL1817571, “Design and synthesis of new prostaglandin D₂ receptor antagonists” (Bioorg Med Chem, 2011).

How the values were obtained:
[1] = target: T1, Prostaglandin E2 receptor EP1 subtype (Mus musculus, UniProt P35375); test: Displacement of [3H]PGE2 from mouse prostaglandin EP1 receptor expressed in CHO cells after 20 mins by liquid scintillation counting
T1 sequence (P35375 whole entry): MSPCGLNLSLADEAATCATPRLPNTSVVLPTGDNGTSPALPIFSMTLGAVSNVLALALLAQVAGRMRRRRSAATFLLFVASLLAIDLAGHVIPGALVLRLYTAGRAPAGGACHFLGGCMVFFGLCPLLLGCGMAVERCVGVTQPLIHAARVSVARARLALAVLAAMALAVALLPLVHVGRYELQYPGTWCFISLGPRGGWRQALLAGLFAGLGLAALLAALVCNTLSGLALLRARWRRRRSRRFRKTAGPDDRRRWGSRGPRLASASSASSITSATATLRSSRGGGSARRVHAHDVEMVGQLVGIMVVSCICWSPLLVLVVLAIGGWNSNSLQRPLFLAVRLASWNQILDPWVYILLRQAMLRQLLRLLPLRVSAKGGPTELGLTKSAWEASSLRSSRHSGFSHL

[2] = target: Prostaglandin E2 receptor EP4 subtype (Mus musculus, UniProt P32240); test: Displacement of [3H]PGE2 from mouse prostaglandin EP4 receptor expressed in CHO cells after 60 mins by liquid scintillation counting; type: cell-based
Sequence of Prostaglandin E2 receptor EP4 subtype (P32240 whole entry): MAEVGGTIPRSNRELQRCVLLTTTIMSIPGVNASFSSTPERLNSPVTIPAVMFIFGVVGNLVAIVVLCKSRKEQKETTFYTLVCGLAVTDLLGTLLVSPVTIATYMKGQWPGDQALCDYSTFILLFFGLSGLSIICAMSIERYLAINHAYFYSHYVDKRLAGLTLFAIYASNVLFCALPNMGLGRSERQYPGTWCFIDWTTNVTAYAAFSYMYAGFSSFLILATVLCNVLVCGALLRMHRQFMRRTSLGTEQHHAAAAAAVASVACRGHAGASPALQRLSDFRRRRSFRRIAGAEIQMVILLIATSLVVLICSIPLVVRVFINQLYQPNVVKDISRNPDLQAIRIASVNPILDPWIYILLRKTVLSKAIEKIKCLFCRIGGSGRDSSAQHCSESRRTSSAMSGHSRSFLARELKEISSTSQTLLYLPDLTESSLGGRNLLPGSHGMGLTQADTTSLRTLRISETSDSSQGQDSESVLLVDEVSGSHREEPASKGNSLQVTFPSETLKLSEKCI
Procedure, shortened: (§1)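 Membranes came from CHO cells stably expressing mEP1, EP2, EP3 or EP4. They were incubated with 2.5 nM [3H]PGE2 and graded test concentrations in 10 mM KH2PO4–KOH (1 mM EDTA, 10 mM MgCl2, 100 mM NaCl, pH 6.0) at room temperature, 20 min for EP1 and 60 min for EP2–4. Reactions were filtered on GF/B, washed with ice-cold buffer, and counted by scintillation. IC50 came by regression, with Ki via Cheng–Prusoff.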

[3] = target: T2, Prostaglandin D2 receptor (Mus musculus, UniProt P70263); test: Antagonist activity at mouse prostanoid DP receptor expressed in CHO cells assessed as inhibition of PGD2-induced intracellular cAMP production; type: functional, cell-based
T2 sequence (P70263 whole entry): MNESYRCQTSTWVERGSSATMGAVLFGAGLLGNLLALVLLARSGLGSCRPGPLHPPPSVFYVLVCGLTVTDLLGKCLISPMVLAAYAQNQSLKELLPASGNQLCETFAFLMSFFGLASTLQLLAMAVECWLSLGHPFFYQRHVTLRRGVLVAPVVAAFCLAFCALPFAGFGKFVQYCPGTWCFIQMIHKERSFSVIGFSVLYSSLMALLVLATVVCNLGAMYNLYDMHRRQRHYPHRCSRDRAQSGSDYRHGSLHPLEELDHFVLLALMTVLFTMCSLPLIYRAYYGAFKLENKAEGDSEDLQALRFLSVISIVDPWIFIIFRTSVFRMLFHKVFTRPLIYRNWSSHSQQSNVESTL
Procedure, shortened: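 CHO-mDP cells were seeded at 1×10^5 cells/well and grown 2 days. They were preincubated about 10 min at 37 °C in MEM with 2 µM diclofenac, then about 10 min in MEM with 0.1% BSA, 1 mM IBMX and 2 µM diclofenac. Test compounds at various concentrations plus 10 nM PGD2 were then added for 10 min at 37 °C. Reactions were stopped with 10% TCA, extracted with tri-n-octylamine/chloroform, and cAMP was measured by EIA.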

Prostacyclin receptor = Prostacyclin receptor (Homo sapiens, UniProt P43119); test: Displacement of [3H]Iloprost from human prostanoid IP receptor expressed in CHO cells after 30 mins by liquid scintillation counting
Sequence of Prostacyclin receptor (P43119 whole entry): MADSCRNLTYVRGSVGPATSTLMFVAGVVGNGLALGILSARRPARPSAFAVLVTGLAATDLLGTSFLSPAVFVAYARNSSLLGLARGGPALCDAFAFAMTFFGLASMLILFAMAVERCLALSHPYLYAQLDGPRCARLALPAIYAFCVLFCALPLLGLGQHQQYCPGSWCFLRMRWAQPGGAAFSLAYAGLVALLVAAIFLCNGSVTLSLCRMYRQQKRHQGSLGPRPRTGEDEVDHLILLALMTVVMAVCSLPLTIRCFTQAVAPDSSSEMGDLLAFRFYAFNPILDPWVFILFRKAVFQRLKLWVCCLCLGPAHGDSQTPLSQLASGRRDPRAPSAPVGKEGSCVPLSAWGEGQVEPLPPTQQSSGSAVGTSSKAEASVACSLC

[4] = target: T2, Prostaglandin D2 receptor; test: Displacement of [3H]PGD2 from mouse prostanoid DP receptor expressed in CHO cells after 20 mins by liquid scintillation counting
[5] = target: T3, Prostaglandin E2 receptor EP3 subtype (Mus musculus, UniProt P30557); test: Displacement of [3H]PGE2 from mouse prostaglandin EP3alpha receptor expressed in CHO cells after 60 mins by liquid scintillation counting; type: cell-based
T3 sequence (P30557 whole entry): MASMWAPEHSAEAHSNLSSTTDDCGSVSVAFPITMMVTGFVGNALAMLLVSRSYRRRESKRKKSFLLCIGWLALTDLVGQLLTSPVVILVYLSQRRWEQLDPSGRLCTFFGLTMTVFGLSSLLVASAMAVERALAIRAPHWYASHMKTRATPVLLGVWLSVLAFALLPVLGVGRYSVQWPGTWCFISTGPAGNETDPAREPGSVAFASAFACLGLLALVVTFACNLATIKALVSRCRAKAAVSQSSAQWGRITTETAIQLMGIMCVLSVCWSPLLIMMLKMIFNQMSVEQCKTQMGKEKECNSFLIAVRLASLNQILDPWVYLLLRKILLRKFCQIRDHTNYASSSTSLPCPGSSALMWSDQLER
Procedure, shortened: as §1

[6] = target: Prostaglandin F2-alpha receptor (Mus musculus, UniProt P43117); test: Displacement of [3H]PGF2alpha from mouse prostanoid FP receptor expressed in CHO cells after 60 mins by liquid scintillation counting; type: cell-based
Sequence of Prostaglandin F2-alpha receptor (P43117 whole entry): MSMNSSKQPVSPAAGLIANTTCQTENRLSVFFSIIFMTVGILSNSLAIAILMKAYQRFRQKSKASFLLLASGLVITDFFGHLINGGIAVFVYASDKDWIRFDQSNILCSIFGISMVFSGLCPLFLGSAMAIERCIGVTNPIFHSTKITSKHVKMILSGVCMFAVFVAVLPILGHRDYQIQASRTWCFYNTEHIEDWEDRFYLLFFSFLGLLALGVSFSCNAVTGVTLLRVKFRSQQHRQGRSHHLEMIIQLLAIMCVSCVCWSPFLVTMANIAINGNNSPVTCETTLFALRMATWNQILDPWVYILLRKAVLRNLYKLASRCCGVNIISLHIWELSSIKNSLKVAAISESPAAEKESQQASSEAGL
Procedure, shortened: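 CHO-mFP membranes were incubated with 2.5 nM [3H]PGF2α and varied test concentrations in 10 mM KH2PO4–KOH, 1 mM EDTA, 10 mM MgCl2, 100 mM NaCl, pH 6.0, for 60 min at room temperature. Samples were then filtered on GF/B, washed with ice-cold phosphate/NaCl buffer, and counted by scintillation. IC50 came from the regression curve, and Ki = IC50/(1+[L]/Kd).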

Thromboxane A2 receptor = target: T4, Thromboxane A2 receptor (Homo sapiens, UniProt P21731); test: Displacement of [3H]-SQ29548 from human prostanoid TP receptor expressed in CHO cells after 30 mins by liquid scintillation counting
T4 sequence (P21731 whole entry): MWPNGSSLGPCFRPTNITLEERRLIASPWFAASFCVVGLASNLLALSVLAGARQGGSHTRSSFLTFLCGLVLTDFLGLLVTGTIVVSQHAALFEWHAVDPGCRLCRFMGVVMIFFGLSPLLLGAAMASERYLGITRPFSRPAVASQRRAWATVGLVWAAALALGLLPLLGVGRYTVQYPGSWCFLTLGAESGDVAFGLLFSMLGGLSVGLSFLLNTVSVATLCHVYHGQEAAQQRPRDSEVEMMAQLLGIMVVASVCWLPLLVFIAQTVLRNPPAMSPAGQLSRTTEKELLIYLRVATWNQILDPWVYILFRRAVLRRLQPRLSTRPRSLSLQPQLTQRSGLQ

[7] = target: Prostaglandin E2 receptor EP2 subtype (Mus musculus, UniProt Q62053); test: Displacement of [3H]PGE2 from mouse prostaglandin EP2 receptor expressed in CHO cells after 60 mins by liquid scintillation counting; type: cell-based
Sequence of Prostaglandin E2 receptor EP2 subtype (Q62053 whole entry): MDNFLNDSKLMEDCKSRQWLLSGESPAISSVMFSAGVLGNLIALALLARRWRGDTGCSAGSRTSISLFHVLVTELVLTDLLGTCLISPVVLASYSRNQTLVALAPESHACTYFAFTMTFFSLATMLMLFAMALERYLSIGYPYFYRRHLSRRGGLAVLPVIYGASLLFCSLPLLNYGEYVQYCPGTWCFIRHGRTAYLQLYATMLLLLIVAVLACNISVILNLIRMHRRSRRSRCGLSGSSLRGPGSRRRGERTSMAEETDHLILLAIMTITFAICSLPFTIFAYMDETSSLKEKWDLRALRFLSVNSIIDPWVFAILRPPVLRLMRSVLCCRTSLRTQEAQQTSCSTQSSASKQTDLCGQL
Procedure, shortened: as §1

[8] = AUC (infinity) in rat at 10 mg/kg, po; type: ADME, organism-based; design: time infinity, dose 10 mg/kg, route oral; details: plasma
Procedure, shortened: (§2)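 Fasted male rats (n = 3) received 1 mg/kg iv or 10 mg/kg po. Jugular vein blood was drawn with a heparinized syringe at pre-dose and 2 (iv only), 5, 15 and 30 min, and 1, 2, 4, 6 and 8 h. Plasma was obtained by centrifugation at 4 °C and stored at −80 °C. AUC, Cmax, T1/2, Vss and CL came from the plasma concentration–time course. BA was derived from dose-normalized AUCpo/AUCiv.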

[9] = Half life in rat at 1 mg/kg, iv; type: ADME, organism-based; design: dose 1 mg/kg, route intravenous; details: in vivo
Procedure, shortened: as §2

[10] = Cmax in rat at 10 mg/kg, po; type: ADME, organism-based; design: dose 10 mg/kg, route oral; details: in vivo
Procedure, shortened: as §2

[11] = Oral bioavailability in rat at 10 mg/kg; type: ADME, organism-based; details: in vivo
Procedure, shortened: as §2

[12] = Half life in rat at 10 mg/kg, po; type: ADME, organism-based; design: dose 10 mg/kg, route oral; details: in vivo
Procedure, shortened: as §2

[13] = Volume of distribution at steady state in rat at 1 mg/kg, iv; type: ADME, organism-based; design: dose 1 mg/kg, route intravenous; details: in vivo, read-out: Vdss
Procedure, shortened: as §2

[14] = Total clearance in rat at 1 mg/kg, iv; type: ADME, organism-based; design: dose 1 mg/kg, route intravenous; details: in vivo
Procedure, shortened: as §2

[15] = AUC (infinity) in rat at 1 mg/kg, iv; type: ADME, organism-based; design: time infinity, dose 1 mg/kg, route intravenous; details: plasma
Procedure, shortened: as §2

Structure (SMILES) | Ki [1] | Ki [2] | IC50 [3] | Ki (Prostacyclin receptor) | Ki [4] | Ki [5] | also measured
Cc1cc(OC[C@@H]2CN(C)c3ccccc3O2)ccc1C(=O)Nc1cccc(CC(=O)O)c1 | > 10 µM | > 10 µM | 3.3 nM | 3.6 µM | 18 nM | > 10000 nM | Ki [6]: > 10 µM; Ki (Thromboxane A2 receptor): > 10 µM
CN1C[C@@H](COc2ccc(S(=O)(=O)Nc3cccc(CC(=O)O)c3)cc2)Oc2ccccc21 | 2.7 µM | 0.14 µM |  | 4.6 µM | 430 nM | 210 nM | Ki [7]: 2300 nM
Cc1cc(OC[C@@H]2CN(C)c3ccccc3O2)ccc1C(=O)Nc1cccc(CC(=O)O)c1C |  |  | 28 nM |  | 59 nM |  | 
COc1ccc(NC(=O)c2ccc(OC[C@@H]3CN(C)c4ccccc4O3)cc2Cl)cc1CC(=O)O |  |  | 41 nM |  | 36 nM |  | 
Cc1cc2c(CC(=O)O)cccc2n1C(=O)c1ccc(OC[C@@H]2CN(C)c3ccccc3O2)cc1 |  |  |  |  |  |  | AUC(0-inf) [8]: 24300 ng·h/mL; half-life [9]: 588 min; Cmax [10]: 3500 ng/mL; bioavailability [11]: 34%; half-life [12]: 324 min; Vd [13]: 1.8 L/kg; clearance [14]: 2.4 mL/min/kg; AUC(0-inf) [15]: 7200 ng·h/mL
Cc1ccc(CC(=O)O)cc1NC(=O)c1ccc(OC[C@@H]2CN(C)c3ccccc3O2)cc1Cl |  |  | 6 nM |  | 26 nM |  | 
COc1ccc(NC(=O)c2ccc(OC[C@@H]3CN(C)c4ccccc4O3)cc2C)cc1CC(=O)O |  |  | 20 nM |  | 24 nM |  | 
Cc1ccc(NC(=O)c2ccc(OC[C@@H]3CN(C)c4ccccc4O3)cc2C)cc1CC(=O)O |  |  | 6.1 nM |  | 11 nM |  | 
Cc1cc(OC[C@@H]2CN(C)c3ccccc3O2)ccc1C(=O)Nc1ccc(F)c(CC(=O)O)c1 |  |  | 1.2 nM |  | 15 nM |  | 
Cc1cc(OC[C@@H]2CN(C)c3ccccc3O2)ccc1C(=O)Nc1cc(CC(=O)O)ccc1F |  |  | 1.8 nM |  | 19 nM |  | 
CN1C[C@@H](COc2ccc(C(=O)Nc3cccc(CC(=O)O)c3)c(Cl)c2)Oc2ccccc21 |  |  | 20 nM |  | 16 nM |  | 
CN1C[C@@H](COc2ccc(NC(=O)c3cccc(CC(=O)O)c3)cc2)Oc2ccccc21 | > 10 µM | > 10 µM |  | > 10 µM | 5300 nM | > 10000 nM | Ki [7]: 3500 nM
Cc1cc(OC[C@@H]2CN(C)c3ccccc3O2)ccc1C(=O)Nc1cc(F)cc(CC(=O)O)c1 |  |  | 5.6 nM |  | 7.4 nM |  | 
Cc1cc(CC(=O)O)cc(NC(=O)c2ccc(OC[C@@H]3CN(C)c4ccccc4O3)cc2Cl)c1 |  |  | 5.4 nM |  | 12 nM |  | 
CN1C[C@@H](COc2ccc(C(=O)N(C)c3cccc(CC(=O)O)c3)cc2)Oc2ccccc21 | > 10 µM | > 10 µM |  | > 10 µM | 760 nM | 1700 nM | Ki [7]: 5300 nM
CN1C[C@@H](COc2ccc(C(=O)Nc3cc(CC(=O)O)ccc3Cl)c(Cl)c2)Oc2ccccc21 | 6.6 µM | > 10 µM | 4.3 nM | 1.6 µM | 13 nM | > 10000 nM | Ki [7]: 44 nM; Ki [6]: > 10 µM; Ki (Thromboxane A2 receptor): > 10 µM
CN1C[C@@H](COc2ccc(C(=O)Nc3ccc(F)c(CC(=O)O)c3)c(Cl)c2)Oc2ccccc21 |  |  | 50 nM |  | 25 nM |  | 
Cc1cc(CC(=O)O)cc(NC(=O)c2ccc(OC[C@@H]3CN(C)c4ccccc4O3)cc2C)c1 | > 10 µM | 0.67 µM | 3.4 nM | 3.5 µM | 8.4 nM | > 10000 nM | Ki [7]: 62 nM; Ki [6]: > 10 µM; Ki (Thromboxane A2 receptor): > 10 µM
Cc1ccc(NC(=O)c2ccc(OC[C@@H]3CN(C)c4ccccc4O3)cc2Cl)cc1CC(=O)O |  |  | 3.9 nM |  | 17 nM |  | 
CCN(C(=O)c1ccc(OC[C@@H]2CN(C)c3ccccc3O2)cc1)c1cccc(CC(=O)O)c1 | 1.3 µM | > 10 µM |  | 2.9 µM | 770 nM | 700 nM | Ki [7]: > 10000 nM
Cc1cc(OC[C@@H]2CN(C)c3ccccc3O2)ccc1C(=O)Nc1cc(CC(=O)O)ccc1Cl |  |  |  |  | 7.7 nM |  | 
